From PubChem BioAssay
Only some compounds are listed: those with a hit (about 2.9% of all), similar ones and a draw of the others.
Runt-SMMHC FRET: blocks binding of human RUNX1 Runt domain to CBFb-SMMHC; Q01196+Q13951; Cerulean-Runt/Venus-CBFb-SMMHC FRET ratio 530/480, 1 h; inhibition, % at 20 µM; 220,000 compounds, 0.74% hits; AID 1434;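 active = mean inhibition across duplicate retests at 20 µM reaching about 50%, limit read from the data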;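 note: 0% = DMSO wells and 100% = wells with excess untagged CBFb-SMMHC; inhibitors lower the FRET ratio by blocking Runt binding to CBFb-SMMHC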
Target sequence (Q01196 whole entry, looked up, the tested form may be a part): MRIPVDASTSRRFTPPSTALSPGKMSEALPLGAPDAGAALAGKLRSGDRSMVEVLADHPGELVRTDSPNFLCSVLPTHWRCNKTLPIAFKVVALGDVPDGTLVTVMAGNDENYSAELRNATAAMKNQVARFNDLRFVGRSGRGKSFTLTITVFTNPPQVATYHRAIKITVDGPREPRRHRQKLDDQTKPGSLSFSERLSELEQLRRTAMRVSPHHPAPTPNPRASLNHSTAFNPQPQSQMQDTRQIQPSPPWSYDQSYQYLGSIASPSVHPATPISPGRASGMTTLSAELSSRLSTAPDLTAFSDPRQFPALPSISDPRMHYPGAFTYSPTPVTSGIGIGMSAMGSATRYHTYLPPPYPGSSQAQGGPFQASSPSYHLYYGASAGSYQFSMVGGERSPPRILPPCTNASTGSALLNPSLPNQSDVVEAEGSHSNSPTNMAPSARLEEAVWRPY
Target sequence (Q13951 whole entry, looked up, the tested form may be a part): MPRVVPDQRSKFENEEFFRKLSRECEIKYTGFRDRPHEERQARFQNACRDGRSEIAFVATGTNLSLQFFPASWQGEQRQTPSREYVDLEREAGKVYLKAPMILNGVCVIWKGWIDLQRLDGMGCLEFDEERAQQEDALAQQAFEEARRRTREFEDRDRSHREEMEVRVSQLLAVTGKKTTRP
Runt-CBFb FRET: inhibitors of human RUNX1 Runt domain binding to CBFb. AID 1496. 220,000 compounds, 0.46% hits. Cerulean-Runt/Venus-CBFb FRET ratio 530/480, 1 h. Q01196+Q13951. inhibition, % at 20 µM;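 active = inhibition over about 50% at 20 µM in the single-dose screen, limit read from the data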;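 note: 0% = DMSO wells and 100% = excess unlabeled CBFb competitor control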
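Reagent – Venus-CBFb binding partner, 100 nM · Assay system – Cerulean-tagged RUNX1 Runt domain (FRET donor) fusion protein · Input – 100 nM per protein · Incubation – two 1 h room-temperature incubations shielded from light · Measured by – FRET fluorescence · Medium – Tris buffer pH 7.5 with salts and BSA · Benchmarks – unlabeled CBFb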
KLK7 zymogen act: activators of human kallikrein-7 zymogen | 370,000 compounds, 0.9% hits | activation, % at 7 µM | P49862 | AID 652039 | purified proKLK7, EDANS-DABCYL substrate fluorescence; 100% is mature enzyme control, 0% vehicle;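 active = activation above the mean of all tested compounds plus 3 SD, computed per campaign excluding outliers beyond control limits, cut at about 13% in these data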
AI-2 QS modul: Vibrio harveyi AI-2 quorum sensing modulation; Vibrio harveyi JMH597 AI-2 luminescence/OD600 ratio, 9 h; active compounds read low; strain lacks LuxN and CqsS sensors; 0 = neutral-control median; activity change, % at 7.5 µM; 300,000 compounds, 0.4% hits; AID 2094; in the data active = activity change below about -75%, passing the limit was not always enough; inconclusive = no clear call, values can overlap the other calls;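 note: luminescence divided by OD600 gain over 9 h not by final OD600 alone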
Wee1 stabilizer: human Wee1 degradation inhibition, primary screen. P30291. HeLa Luc-Wee1K328M stability, luciferase luminescence; 100% = proteasome inhibitor MG132 effect. reporter increase, % at 5 µM. 220,000 compounds, 1.2% hits. AID 1321;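 active = activation above the mean of all tested compounds plus 3 SD, set per screening run, cut at about 8.8% in these data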;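 note: cells exposed to compound for 20 h before luminescence read; 0% = DMSO alone and 100% = MG132 at 30 µM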
RanGTP-Imp inh: inhibitors of RanGTP-importin-beta interaction, primary screen, biochemical, FRET, CFP-Ran, YFP-importin-beta, homogeneous | cell-free CFP-Ran/YFP-importin-beta FRET ratio | inhibition, % (test concentration not listed) | 300,000 compounds, 1.1% hits | AID 2216;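 active = more than half of the replicate wells show a fall in the fluorescence ratio signal beyond about 16%, limit read from the data, passing the limit was not always enough; inconclusive = exactly half of the replicate wells pass the set limit; inactive = fewer than half of replicates pass the limit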;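 note: 0% = DMSO wells and 100% = Ran loaded with GDP instead of GTP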
Active calls of the source: *; ? = inconclusive; · = no result shown.

SMILES	Runt-SMMHC FRET	Runt-CBFb FRET	KLK7 zymogen act	AI-2 QS modul	Wee1 stabilizer	RanGTP-Imp inh
CCOC(=O)c1ccc(NC(=O)Cn2ncc(Cl)c(Cl)c2=O)cc1	-6.9	-5.4	0.4	-95.6*	-0.8	-2.7
CCOC(=O)C1(C)CCN1C(=O)c1ccc(C(C)(C)C)cc1 (configuration not stated)	·	·	0.1	·	·	·
O=C(c1ccc(Cl)c([N+](=O)[O-])c1)N(c1ccccn1)c1ccccn1	6.6	-1.0	-0.1	27.8	-1.9	-1.5
O=C(/C=C/c1cccs1)NC(=S)Nc1ccccc1	-2.6	1.3	-0.4	-77.5*	3.3	-4.2
CCOC(=O)c1sc(Nc2nc3c(OC)cccc3s2)cc1C	92.0*	41.1	-4.0	23.2	2.4	10.3
c1ccc(CSc2ccc(-c3ccco3)nn2)cc1	34.0	41.1	-0.4	-77.2*	6.6	0.7
Cc1cc(Nc2c(C)n(C)n(-c3ccccc3)c2=O)n2c(nc3cc(F)c(F)cc32)c1C#N	2.4	19.6	·	18.0	0.5	96.3*
Cc1oc2c(CN3CCCCC3C)c(O)ccc2c(=O)c1-c1ccc(Br)cc1 (configuration not stated)	·	·	10.5	-1.0	·	-1.9
O=C(c1ccccc1F)N1C(=O)c2cccc3cccc1c23	-3.0	0.8	7.7	31.2	-1.1	-5.0
CCOc1ccc2nc(NC(=O)Cn3[nH]c(=O)c4ccccc4c3=O)sc2c1	-9.2	-9.7	-0.4	33.2	0.3	1.1
Cc1c(O)ccc(C(=O)CN2CCN(Cc3ccc4c(c3)OCO4)CC2)c1O	-130.5	0.6	-0.6	26.9	10.9*	3.3
Cn1cnc(S(=O)(=O)Nc2ccc(C(F)(F)F)cc2)c1	-0.3	-0.8	0.2	-1.2	-1.8	-3.5
O=Cc1cc2ccccc2nc1SCCCF	0.9	-2.3	0.4	18.3	4.0	-1.8
CCOC(=O)N1CCN(C(=O)CNS(=O)(=O)c2c(C)cc(C)cc2C)CC1	·	·	1.2	17.7	·	-2.1
Cc1occc1C(=O)NNC1=CC(=O)CC(C)(C)C1	0.4	2.4	-0.4	26.9	0.7	25.7*
CCOC(=S)NC(=O)c1sc2ccccc2c1Cl	2.5	-0.4	1.0	-27.5	0.1	52.8*
CC(=O)c1ccc(NC(=O)C(C)OC(=O)c2ccc3c(c2)nc(C)n3-c2ccccc2)cc1 (configuration not stated)	2.7	-3.9	0.2	18.6	8.8*	-0.8
CN(Cc1cccnc1)C(=O)c1cc(COc2ccc3c(c2)CCCC3)on1	·	·	0.1	-79.9*	·	4.2
CCN(CC)CCNC(=O)c1ccccn1	-5.7	0.7	0.0	8.4	16.1*	0.6
Clc1ccccc1-c1ncc2ccccn12	9.6	0.6	2.5	-2.7	8.9*	1.2
Cc1ccc(OCCC(=O)Nc2ccc(S(=O)(=O)Nc3cc(C)nc(C)n3)cc2)cc1	·	·	0.0	22.3	·	19.5*
O=C(CN1C(=O)CSc2ccc(S(=O)(=O)N3CCOCC3)cc21)N1CCCCC1	·	·	0.5	23.6	·	62.1*
CSc1cccc(NC(=S)Nc2cc(C)ccc2C)c1	2.2	5.3	-0.6	-10.3	0.5	-1.4
O=c1[nH]c(-c2ccccc2)cn1C1CCN(Cc2ccc(-c3nc4ccc(Br)cc4nc3-c3ccccc3)cc2)CC1	·	·	-1.6	·	·	·
O=C(NC(=S)Nc1ccccc1Br)C1CC1	·	·	-0.1	-77.2*	·	-1.2
SMILES	Runt-SMMHC FRET	Runt-CBFb FRET	KLK7 zymogen act	AI-2 QS modul	Wee1 stabilizer	RanGTP-Imp inh
COC(=O)c1sccc1NC(=O)CC1C(=O)NCCN1C(=O)Nc1cc(Cl)ccc1OC (configuration not stated)	-5.6	-1.5	0.4	16.7	8.9*	-1.0
O=C(NCCOc1ccccc1)c1ccccc1[N+](=O)[O-]	-2.7	1.8	0.6	19.5	0.7	0.4
CCCCNC(=S)N/N=C/C1=CCC2CC1C2(C)C (configuration not stated)	3.9	-3.7	0.0	45.5	8.9*	1.0
Cc1ccc(OCC(=O)c2cc(C)n(Cc3cccs3)c2C)c([N+](=O)[O-])n1	7.6	16.3	0.6	17.7	1.4	0.4
CCOC(=O)N1CC=C2C(C#N)=C(N)C(C#N)(C#N)[C@H](c3ccc(OC(C)C)c(OCC)c3)[C@H]2C1	1.5	-3.1	1.1	11.0	-1.7	2.0
CCC(C)Sc1ccc([C@H]2N[C@@](C)(C(=O)OC)[C@H]3C(=O)N(CC)C(=O)[C@@H]23)cc1 (some centres not stated)	·	·	-0.6	39.3	·	-1.8
Cc1[nH]nc(SCC(=O)N(C)c2ccccc2)c1[N+](=O)[O-]	3.3	0.6	-0.1	16.3	-2.6	-5.6
COCCn1c(=N)c(S(=O)(=O)c2ccc(Br)cc2)cc2c(=O)n3ccccc3nc21	·	·	-0.7	16.7	·	119.0*
O=c1cc(N2CCN(c3ccccc3)CC2)[nH]c(=O)n1Cc1ccc(F)cc1	3.8	-0.5	0.3	20.4	-0.9	0.7
CC(=O)N(CN1C(=O)c2ccccc2C1=O)c1cccc(C)c1	-1.5	-1.8	0.3	14.0	-1.5	0.9
O=C(Cn1nnc2ccccc21)c1ccc([N+](=O)[O-])cc1	-2.6	1.5	0.1	46.1	2.8	0.0
CCc1ccc2oc(-c3cc(N)ccc3O)nc2c1	-87.7	-27.3	-1.1	-1.3	9.5*	-1.8
Cc1ccc(S(=O)(=O)N2CCN(C3CC(=O)N(CCc4ccccc4)C3=O)CC2)cc1C (configuration not stated)	-13.6	-3.9	0.5	6.5	9.9*	-3.8
COc1ccc(C(=O)Nc2ccc(Cl)cc2C(=O)N2CCCC(C)C2)cc1OC (configuration not stated)	-4.7	2.2	0.0	19.4	-3.2	4.7
Nc1cccc2c1C(=O)N(CC(=O)NC13CC4CC(CC(C4)C1)C3)C2=O	92.8*	20.3	-58.6	12.4	2.3	5.5
O=C(COc1ccccc1)N/N=C/c1ccc(O[C@@H]2O[C@H](CO)[C@@H](O)[C@H](O)[C@H]2O)cc1	-39.4	0.5	0.2	38.3	10.3*	5.6
CCOC(=O)C1=C(O)/C(=C/c2cn(CC(=O)N3CCCC3)c3ccccc23)SC1=Nc1ccccc1	82.8*	20.9	·	20.1	-2.2	-0.1
Cc1c2c(n3c(nc4ccccc43)c1C#N)N(c1ccccc1)CC2	79.2*	16.3	·	·	2.2	·
O=C(N/N=C/c1cccnc1)c1cc(-c2ccccc2OCc2ccccc2)n[nH]1	-7.1	-3.4	0.2	-2.6	-1.0	8.6
Nc1ncnc2c1ncn2[C@H]1C[C@H](O)[C@@H](CO)O1	0.2	-0.3	-1.0	·	8.1	·
